Laboratory results as given in ChEMBL document CHEMBL1156681, “Synthesis, anti-bacterial, anti-asthmatic and anti-diabetic activities of novel N-substituted-2-(4-phenylethynyl-phenyl)-1H-benzimidazoles and N-substituted 2[4-(4,4-dimethyl-thiochroman-6-yl-ethynyl)-phenyl)-1H-benzimidazoles” (2008).
In brackets after ≈: the same amount, converted by molar mass. Activity calls are given as the source filed them. The calls are words filed in the database; no cut-off is given here.

Tests used:
[1] = biological target: T1, Tyrosine-protein phosphatase non-receptor type 1 (Homo sapiens) (UniProt P18031); test: Inhibition of human recombinant PTP1B at 30 uM after 30 mins relative to control
T1 sequence (whole entry): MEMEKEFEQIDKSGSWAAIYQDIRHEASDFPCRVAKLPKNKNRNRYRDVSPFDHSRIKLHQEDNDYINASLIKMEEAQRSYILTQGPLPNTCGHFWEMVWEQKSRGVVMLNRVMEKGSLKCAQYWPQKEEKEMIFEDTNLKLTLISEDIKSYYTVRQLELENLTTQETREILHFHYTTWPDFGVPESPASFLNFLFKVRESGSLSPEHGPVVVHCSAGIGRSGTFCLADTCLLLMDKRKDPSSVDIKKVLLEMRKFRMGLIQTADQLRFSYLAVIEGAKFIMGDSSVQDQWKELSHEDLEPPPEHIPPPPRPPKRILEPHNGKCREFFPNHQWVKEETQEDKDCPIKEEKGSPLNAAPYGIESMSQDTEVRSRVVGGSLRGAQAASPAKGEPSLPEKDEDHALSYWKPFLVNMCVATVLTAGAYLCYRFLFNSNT
Procedure, shortened: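 In-house human recombinant PTP-1B (~35 ng) was assayed with p-nitrophenyl phosphate in 25 mM Hepes, 3 mM DTT and 1 mM EDTA, pH 7.4, with DMSO at ≤1%. Absorbance at 405 nm was monitored continuously at 30 °C for 30 min, then NaOH was added and 405 nm read again. Activity was expressed as % of control, and % inhibition as 100 minus activity.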

[2] = tested on: Staphylococcus aureus; test: Antibacterial activity against Staphylococcus aureus at 0.1 ug/ml after 48 hrs by tube dilution method; type: functional, organism-based
Procedure, shortened: (§1)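 Compounds dissolved in DMSO and tested by tube dilution at […]. Tubes were incubated at 37 °C for 48 h. Growth was scored against the DMSO control as poor, medium or confluent (no inhibition). MIC was taken from the dilution series. Cephalexin served as the reference antibacterial and DMSO as the solvent control.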

[3] = tested on: Staphylococcus aureus; test: Antibacterial activity against Staphylococcus aureus at 1 ug/ml after 48 hrs by tube dilution method; type: functional, organism-based; procedure, shortened: as §1
[4] = tested on: Staphylococcus aureus; test: Antibacterial activity against Staphylococcus aureus at 10 ug/ml after 48 hrs by tube dilution method; type: functional, organism-based; procedure, shortened: as §1
[5] = tested on: Staphylococcus aureus; test: Antibacterial activity against Staphylococcus aureus at 100 ug/ml after 48 hrs by tube dilution method; type: functional, organism-based; procedure, shortened: as §1
[6] = tested on: Staphylococcus aureus; test: Antibacterial activity against Staphylococcus aureus at 500 ug/ml after 48 hrs by tube dilution method; type: functional, organism-based; procedure, shortened: as §1
[7] = tested on: Staphylococcus aureus; test: Antibacterial activity against Staphylococcus aureus after 48 hrs by tube dilution method; type: functional; procedure, shortened: as §1
[8] = tested on: Salmonella typhimurium; test: Antibacterial activity against Salmonella Typhimurium at 0.1 ug/ml after 48 hrs by tube dilution method; type: functional, organism-based; conditions: Salmonella enterica subsp. enterica serovar Typhimurium; procedure, shortened: as §1
[9] = tested on: Salmonella typhimurium; test: Antibacterial activity against Salmonella Typhimurium at 1 ug/ml after 48 hrs by tube dilution method; type: functional, organism-based; conditions: Salmonella enterica subsp. enterica serovar Typhimurium; procedure, shortened: as §1
[10] = tested on: Salmonella typhimurium; test: Antibacterial activity against Salmonella Typhimurium at 10 ug/ml after 48 hrs by tube dilution method; type: functional, organism-based; conditions: Salmonella enterica subsp. enterica serovar Typhimurium; procedure, shortened: as §1
[11] = tested on: Salmonella typhimurium; test: Antibacterial activity against Salmonella Typhimurium at 500 ug/ml after 48 hrs by tube dilution method; type: functional, organism-based; conditions: Salmonella enterica subsp. enterica serovar Typhimurium; procedure, shortened: as §1
[12] = tested on: Salmonella typhimurium; test: Antibacterial activity against Salmonella Typhimurium after 48 hrs by tube dilution method; type: functional, Salmonella enterica subsp. enterica serovar Typhimurium; conditions: Salmonella enterica; procedure, shortened: as §1
[13] = biological target: Phosphodiesterase 4 (Homo sapiens) (UniProt P27815+Q08499+Q07343+Q08493); test: Inhibition of human PDE4 at 1 uM after 20 mins; type: protein assay
[14] = biological target: Dipeptidyl peptidase 4 (Homo sapiens) (UniProt P27487); test: Inhibition of human recombinant DPP4 at 0.3 uM after 30 mins relative to control
Dipeptidyl peptidase 4 (Homo sapiens), sequence (P27487 whole entry, looked up): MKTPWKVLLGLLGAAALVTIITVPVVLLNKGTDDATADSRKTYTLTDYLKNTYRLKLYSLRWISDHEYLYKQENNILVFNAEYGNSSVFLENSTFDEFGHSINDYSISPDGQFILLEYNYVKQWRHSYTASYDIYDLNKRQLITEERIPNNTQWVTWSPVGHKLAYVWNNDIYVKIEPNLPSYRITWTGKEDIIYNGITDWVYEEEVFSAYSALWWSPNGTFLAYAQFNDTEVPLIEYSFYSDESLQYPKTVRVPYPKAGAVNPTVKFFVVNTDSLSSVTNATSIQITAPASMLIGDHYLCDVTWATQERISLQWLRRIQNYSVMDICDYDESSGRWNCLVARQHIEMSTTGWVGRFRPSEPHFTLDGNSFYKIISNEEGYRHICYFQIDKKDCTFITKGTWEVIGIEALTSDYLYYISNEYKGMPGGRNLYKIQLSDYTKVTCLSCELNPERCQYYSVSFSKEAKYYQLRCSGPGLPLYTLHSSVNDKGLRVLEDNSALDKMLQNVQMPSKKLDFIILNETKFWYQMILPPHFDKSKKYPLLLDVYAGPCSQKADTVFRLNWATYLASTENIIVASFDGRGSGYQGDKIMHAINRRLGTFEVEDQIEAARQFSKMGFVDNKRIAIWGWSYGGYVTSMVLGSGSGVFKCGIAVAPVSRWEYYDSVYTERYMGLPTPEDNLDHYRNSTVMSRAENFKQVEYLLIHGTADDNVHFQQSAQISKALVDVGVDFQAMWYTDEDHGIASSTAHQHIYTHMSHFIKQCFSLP
Procedure, shortened: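 Recombinant human DPP-IV (10 ng) was run in 25 mM Tris pH 7.4, 140 mM NaCl, 10 mM KCl and 1% BSA with Gly-Pro-AMC substrate. Compounds in DMSO were added, and AMC release was followed kinetically at 30 °C for 30 min (ex 380 / em 460 nm). Percent inhibition was calculated against the solvent-only control.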

[15] = tested on: Salmonella typhimurium; test: Antibacterial activity against Salmonella Typhimurium at 200 ug/ml after 48 hrs by tube dilution method; type: functional, organism-based; conditions: Salmonella enterica subsp. enterica serovar Typhimurium; procedure, shortened: as §1
[16] = tested on: Staphylococcus aureus; test: Antibacterial activity against Staphylococcus aureus at 200 ug/ml after 48 hrs by tube dilution method; type: functional, organism-based; procedure, shortened: as §1

Row | inhibition [1] | MIC [7] | MIC [12] | inhibition [13] | inhibition [14] | SMILES | Activity [2] | Activity [3] | Activity [4] | Activity [5] | Activity [6] | Activity [8] | Activity [9] | Activity [10] | Activity [11] | Activity [15] | Activity [16]
1 | 0% | 500 µg/mL (≈ 1170 µM) | 500 µg/mL (≈ 1170 µM) | 16.9% | 0% | O=S(=O)(n1c(-c2ccc(C#Cc3ccccc3)cc2)nc2ccccc21)C(F)(F)F | inactive | inactive | inactive | inactive | Active | inactive | inactive | inactive | Active |  | 
2 | 8.42% | 500 µg/mL (≈ 1620 µM) | 200 µg/mL (≈ 649 µM) | 22.3% | 9% | Cn1c(-c2ccc(C#Cc3ccccc3)cc2)nc2ccccc21 | inactive | inactive | inactive |  | Active | inactive | inactive | inactive | Active | Active | 
3 | 29% | 500 µg/mL (≈ 1420 µM) | 500 µg/mL (≈ 1420 µM) | 18.2% | 0% | COC(=O)n1c(-c2ccc(C#Cc3ccccc3)cc2)nc2ccccc21 | inactive | inactive |  |  | Active | inactive | inactive | inactive | Active |  | 
4 | 2.42% | 200 µg/mL (≈ 507 µM) | 200 µg/mL (≈ 507 µM) | 0% | 0% | CC1(C)CCSc2ccc(C#Cc3ccc(-c4nc5ccccc5[nH]4)cc3)cc21 | inactive | inactive |  |  | Active | inactive | inactive |  | Active | Active | Active
5 | 27.7% | 500 µg/mL (≈ 1360 µM) | 500 µg/mL (≈ 1360 µM) | 16.5% | 0% | CCOC(=O)n1c(-c2ccc(C#Cc3ccccc3)cc2)nc2ccccc21 | inactive | inactive |  |  | Active | inactive | inactive |  | Active |  | 
6 | 0% | 500 µg/mL (≈ 1070 µM) | 500 µg/mL (≈ 1070 µM) | 16.9% | 7% | CCOC(=O)n1c(-c2ccc(C#Cc3ccc4c(c3)C(C)(C)CCS4)cc2)nc2ccccc21 | inactive | inactive | inactive |  | Active | inactive | inactive | inactive | Active |  | 
7 | 1.64% | 200 µg/mL (≈ 679 µM) | 200 µg/mL (≈ 679 µM) | 3.4% | 0% | C(#Cc1ccc(-c2nc3ccccc3[nH]2)cc1)c1ccccc1 | inactive | inactive | inactive |  | Active | inactive | inactive | inactive | Active | Active | Active
8 | 0% | 200 µg/mL (≈ 446 µM) | 200 µg/mL (≈ 446 µM) | 22.6% | 0% | Cc1ccc(S(=O)(=O)n2c(-c3ccc(C#Cc4ccccc4)cc3)nc3ccccc32)cc1 | inactive | inactive |  |  | Active | inactive | inactive | inactive | Active | Active | Active
9 | 0% | 200 µg/mL (≈ 473 µM) | 200 µg/mL (≈ 473 µM) | 15.8% | 0% | CCn1c(-c2ccc(C#Cc3ccc4c(c3)C(C)(C)CCS4)cc2)nc2ccccc21 | inactive | inactive | inactive |  | Active | inactive | inactive | inactive | Active | Active | Active
10 | 7.38% | 500 µg/mL (≈ 1150 µM) | 500 µg/mL (≈ 1150 µM) | 17.3% | 0% | CCCn1c(-c2ccc(C#Cc3ccc4c(c3)C(C)(C)CCS4)cc2)nc2ccccc21 | inactive | inactive | inactive |  | Active | inactive | inactive | inactive | Active |  | 
11 | 0% | 500 µg/mL (≈ 1490 µM) | 500 µg/mL (≈ 1490 µM) | 8.91% | 0% | CCCn1c(-c2ccc(C#Cc3ccccc3)cc2)nc2ccccc21 | inactive | inactive | inactive |  | Active | inactive | inactive |  | Active |  | 
12 | 1.94% | 500 µg/mL (≈ 1010 µM) | 500 µg/mL (≈ 1010 µM) | 21% | 0% | CCCCOC(=O)n1c(-c2ccc(C#Cc3ccc4c(c3)C(C)(C)CCS4)cc2)nc2ccccc21 | inactive | inactive |  |  | Active | inactive | inactive |  | Active |  | 
13 | 0% | 500 µg/mL (≈ 1430 µM) | 500 µg/mL (≈ 1430 µM) | 19.4% | 3% | CCCCn1c(-c2ccc(C#Cc3ccccc3)cc2)nc2ccccc21 | inactive | inactive |  |  | Active | inactive | inactive |  | Active |  | 
14 | 0.15% | 200 µg/mL (≈ 444 µM) | 200 µg/mL (≈ 444 µM) | 19.9% | 5% | CCCCn1c(-c2ccc(C#Cc3ccc4c(c3)C(C)(C)CCS4)cc2)nc2ccccc21 | inactive |  |  |  | Active | inactive | inactive |  | Active | Active | Active
15 | 0.52% | 500 µg/mL (≈ 949 µM) | 200 µg/mL (≈ 380 µM) | 22.6% | 9% | CC1(C)CCSc2ccc(C#Cc3ccc(-c4nc5ccccc5n4S(=O)(=O)C(F)(F)F)cc3)cc21 | inactive | inactive | inactive |  | Active | inactive | inactive | inactive | Active | Active | 
16 | 0.97% | 200 µg/mL (≈ 442 µM) | 200 µg/mL (≈ 442 µM) | 17.9% | 5% | COC(=O)n1c(-c2ccc(C#Cc3ccc4c(c3)C(C)(C)CCS4)cc2)nc2ccccc21 | inactive | inactive |  |  | Active | inactive | inactive |  | Active | Active | Active
17 | 0% | 200 µg/mL (≈ 490 µM) | 200 µg/mL (≈ 490 µM) | 18.2% | 0% | Cn1c(-c2ccc(C#Cc3ccc4c(c3)C(C)(C)CCS4)cc2)nc2ccccc21 | inactive | inactive |  |  | Active | inactive | inactive |  | Active | Active | Active
